Assay results reported in PMC12988600 (AAPS PharmSciTech, 2019).
≈ marks a conversion by molar mass, not a printed value.

Experiments:
[1] = Saturation solubility of ERL batches in water; type: physicochemical
[2] = In vitro dissolution, USP apparatus II; type: physicochemical; settings: within 5 min
How it was run: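 USP II paddle dissolution at 37 ± 0.5°C and 75 rpm in 500 ml of 0.1 N HCl, FaSSIF or FeSSIF. Plain drug or liquisolid formulation was added at 50 mg drug-equivalent. Aliquots were taken at […], with the medium replaced each time. Samples were centrifuged at 10,000 rpm for 10 min and the supernatant was quantified by HPLC-DAD at 246 nm.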

[3] = test system: ERL-resistant HCC827 cells; assay: In vitro cytotoxicity, crystal violet; type: cell-based; settings: 48 h
[4] = human; cited from earlier work
HCC 827/ERL cells = assay: Annexin V-FITC apoptosis assay, flow cytometry; type: cell-based; settings: HCC827/ERL cells, 48 h, VA 0.5 mM where present

Question: For `C#Cc1cccc(Nc2ncnc3cc(OCCOC)c(OCCOC)cc23)c1` [ERL, Erlotinib], which solubility at 24 h [1] is on record?
Answer: 0.7 µg/mL (≈ 1.78 µM)

Question: And the “% drug dissolved” value ([2]; FaSSIF)?
Answer: 1.1%

Question: And the “% drug dissolved” value ([2]; FeSSIF)?
Answer: 13%

Question: And the “% cell killing” value ([3]; 25 μM (highest concentration))?
Answer: < 15%

Question: And the “Absorbed after oral administration” value [4]?
Answer: about 60%

Question: What does the source list for `CCCC(CCC)C(=O)O` [VA, 2-propylpentanoic acid]?
Answer: Cell killing ([3]; 0.5 mM): did not show significant cell killing; Apoptotic cells (HCC 827/ERL cells): poor apoptotic effect
